Data set [1] concerns the target T1, Peroxisome proliferator-activated receptor alpha (Homo sapiens, UniProt Q07869).
T1 sequence (Q07869 whole entry): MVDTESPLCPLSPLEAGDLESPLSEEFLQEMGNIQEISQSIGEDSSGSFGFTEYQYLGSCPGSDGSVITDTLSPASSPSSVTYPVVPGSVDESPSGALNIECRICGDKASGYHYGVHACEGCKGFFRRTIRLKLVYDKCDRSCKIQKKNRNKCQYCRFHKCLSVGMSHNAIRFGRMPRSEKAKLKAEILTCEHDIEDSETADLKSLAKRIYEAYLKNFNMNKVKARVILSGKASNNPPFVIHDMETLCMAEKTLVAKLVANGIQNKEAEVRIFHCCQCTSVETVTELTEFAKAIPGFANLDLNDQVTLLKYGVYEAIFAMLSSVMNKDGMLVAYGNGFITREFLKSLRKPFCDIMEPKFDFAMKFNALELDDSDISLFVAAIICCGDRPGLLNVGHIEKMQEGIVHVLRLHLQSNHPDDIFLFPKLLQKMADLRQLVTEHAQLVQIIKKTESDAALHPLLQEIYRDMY
Put plainly: Agonist activity at recombinant human PPARalpha LBD (168 to 468 residues) expressed in African green monkey COS-1 cells incubated for 18 hrs by luciferase reporter gene assay. Type of data set: cell-based. An outline of the steps: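 Transient Gal4 one-hybrid assay in COS-1 cells (7×10^4 per well), transfected 24 h after seeding. Plasmids were Gal4-DBD fused to the human nuclear receptor LBD, a 5×UAS-SV40 luciferase reporter and pRL-CMV Renilla control. Ligand in DMSO (final 0.1%) was added 5 h post-transfection. Dual-luciferase activity was read after 18 h, expressed as RLU, from three biological replicates in quadruplicate.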

The nature of data set [2]: Cytotoxicity against African green monkey COS-1 cells assessed as cell viability at EC50 concentration for PPAR activation assay by LDH assay. Type of data set: cell-based. To be noted: chlorocebus aethiops, read-out: Activity. The essentials: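 Assayed in the same COS-1 cultures as the Gal4-LBD PPAR reporter assays. Lactate dehydrogenase released into the medium was measured with a commercial kit per the maker's protocol. Absorbance was read at 492/750 nm.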

The nature of data set [3]: Cytotoxicity against African green monkey COS-1 cells assessed as cell viability at EC50 concentration for PPAR activation assay by XTT assay. Type of data set: cell-based. Particulars: chlorocebus aethiops, read-out: Activity. An outline of the steps:
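Run on COS-1 cells treated in parallel with the Gal4-LBD PPAR reporter assays. Metabolic NAD(P)H flux was measured by kit XTT assay per the maker's protocol. Absorbance was read at 450/690 nm.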

The target in data set [4] is T2, Peroxisome proliferator-activated receptor gamma (Homo sapiens) (UniProt P37231).
T2 sequence (whole entry): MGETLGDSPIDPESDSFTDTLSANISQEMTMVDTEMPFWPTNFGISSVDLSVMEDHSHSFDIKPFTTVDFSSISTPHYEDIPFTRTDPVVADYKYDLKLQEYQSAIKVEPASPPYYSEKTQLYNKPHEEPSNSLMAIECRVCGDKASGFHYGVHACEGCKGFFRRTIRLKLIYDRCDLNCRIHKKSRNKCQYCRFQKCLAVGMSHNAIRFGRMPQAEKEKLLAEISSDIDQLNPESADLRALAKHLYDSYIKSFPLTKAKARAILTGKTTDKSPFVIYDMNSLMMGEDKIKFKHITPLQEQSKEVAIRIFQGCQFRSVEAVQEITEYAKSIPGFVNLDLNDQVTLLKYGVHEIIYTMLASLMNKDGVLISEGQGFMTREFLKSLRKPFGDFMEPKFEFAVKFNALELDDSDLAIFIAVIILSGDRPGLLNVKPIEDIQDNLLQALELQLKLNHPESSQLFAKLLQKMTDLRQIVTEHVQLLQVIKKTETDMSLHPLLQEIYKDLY
Put plainly: Agonist activity at human PPARgamma in 8 day differentiated human SGBS cells assessed as decrease in TNF gene expression at 2 uM incubated for 24 hrs by SYBR-green based qPCR analysis. (In general: Quantitative PCR measures a nucleic acid by following its amplification.)

The target of data set [5] is T2, Peroxisome proliferator-activated receptor gamma (Homo sapiens). As to the kind of experiment: Agonist activity at human PPARgamma in 8 day differentiated human SGBS cells assessed as decrease in CXCL1 gene expression at 2 uM incubated for 24 hrs by SYBR-green based qPCR analysis.
Data set [6] has the same target. Put plainly: Agonist activity at human PPARgamma in 8 day differentiated human SGBS cells assessed as decrease in CXCL5 gene expression at 2 uM incubated for 24 hrs by SYBR-green based qPCR analysis.
Data set [7] shares this target. As to the kind of experiment: Agonist activity at human PPARgamma in 8 day differentiated human SGBS cells assessed as decrease in IL-1 beta gene expression at 2 uM incubated for 24 hrs by SYBR-green based qPCR analysis.
Data set [8] has the same target. Put plainly: Agonist activity at human PPARgamma in 8 day differentiated human SGBS cells assessed as decrease in […] gene expression at 2 uM incubated for 24 hrs by SYBR-green based qPCR analysis.

The source made the active and inactive calls. The calls are words filed in the database; no cut-off is given here.

One may read the EC50 as the concentration that produces a half-maximal response.

On to `CCCCCCCCCCCCCCCC(=O)O` [PALMITIC ACID], for which the EC50 in data set [1] turned out to be 35 µM. Further, the values for the viability in data set [2] and in data set [3] were over 95% and over 90%, respectively.

With `CN(CCOc1ccc(CC2SC(=O)NC2=O)cc1)c1ccccn1` (configuration not stated) [ROSIGLITAZONE], the viability in data set [2] and in data set [3] was over 95% in each case. The outcome in data set [4], in data set [5], in data set [6], in data set [7] and in data set [8] was inactive.

Consider `Cc1cccc(Nc2cc(Cl)nc(SCC(=O)O)n2)c1C` [PIRINIXIC ACID], for which the viability in data set [2] and in data set [3] was over 95% each time.

These data come from ChEMBL document CHEMBL4715825, “Synthesis and biological evaluations of marine oxohexadecenoic acids: PPARα/γ dual agonism and anti-diabetic target gene effects” (Eur J Med Chem, 2018).
